From PubChem BioAssay
Sampled rows, rich in hits. Any-hit rate of the full collection: about 3.8%.
T cell HTS = modulators of CD8 T cell-vesicle binding, primary screen, mouse 2C CD8+ T cells, flow cytometry. response (vesicle binding), % at 7 µM. 0.068% of 330,000 active. 2C CD8+ T cell-vesicle binding; hits give low values. AID 2052, 2009;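 active means response, share of CD8 T cells binding vesicles, and their 90th percentile fluorescence all below set limits, cut at about 80% in these data, passing the limit was not always enough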;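 further: values below 100% mean blocked vesicle binding to the CD8+ T cells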
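System: murine 2C transgenic CD8+ T lymphocytes; also added: QL9-loaded Drosophila micro-vesicles; times: binding 1.5 h at 37 °C; measured by: flow cytometry, PE anti-B7-1 (FL2) versus Alexa647 anti-CD8 (FL8), PFA-fixed; control set: Peptide-free naked vesicles (low) and QL9 vesicles with 0.7% DMSO vehicle (high)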
rCAG binder = binders of r(CAG) RNA repeats, primary screen, biochemical, fluorescence. r(CAG) RNA repeat, TO-PRO-1 dye displacement fluorescence. inhibition, % at 3 µM. 1.3% of 370,000 active. AID 651821, 2012;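 active means inhibition above the plate cutoff, the mean of all test compounds on that plate plus 3 SD, cut at about 35% in these data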;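 further: 0% = DMSO alone and 100% = 100 µM mitoxantrone as full dye displacement; higher means more dye released from RNA so lower well fluorescence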
V-ATPase pHluor = regulators of yeast V-ATPase proton pumping, primary screen, pHLuorin cytosolic pH fluorescence. 0.37% of 350,000 active. AID 504577, 2011. response, % at 10 µM. S. cerevisiae; in the data active means response mostly above about 7.3%, no sharp cut-off; inactive means mostly below about 5.4%; further: actives read high
Exocytosis inh = LAMP-1 surface exposure blockers, TALL-104 cells – cell-based, flow cytometry, MLPCN library, primary screen. TALL-104 LAMP-1 surface exposure; cells stimulated with thapsigargin and PMA. inhibition, % at 10 µM. AID 651702, 2012. 0.66% of 360,000 active;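 active means inhibition above about 55%, limit read from the data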
Beta2AR agonist = beta2AR agonists driving receptor internalization, primary screen, cell-based, FAP fluorogen, flow cytometry; Beta-2 adrenergic receptor (Homo sapiens), P07550; Am2.2-beta2AR cells; response, % (no concentration beside the values); 0.43% of 340,000 active; AID 504454, 2011;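 active means response above a set limit, near 3 SD of response in nonfluorescent compounds, cut at about 42% in these data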
Target sequence (P07550 whole entry, looked up): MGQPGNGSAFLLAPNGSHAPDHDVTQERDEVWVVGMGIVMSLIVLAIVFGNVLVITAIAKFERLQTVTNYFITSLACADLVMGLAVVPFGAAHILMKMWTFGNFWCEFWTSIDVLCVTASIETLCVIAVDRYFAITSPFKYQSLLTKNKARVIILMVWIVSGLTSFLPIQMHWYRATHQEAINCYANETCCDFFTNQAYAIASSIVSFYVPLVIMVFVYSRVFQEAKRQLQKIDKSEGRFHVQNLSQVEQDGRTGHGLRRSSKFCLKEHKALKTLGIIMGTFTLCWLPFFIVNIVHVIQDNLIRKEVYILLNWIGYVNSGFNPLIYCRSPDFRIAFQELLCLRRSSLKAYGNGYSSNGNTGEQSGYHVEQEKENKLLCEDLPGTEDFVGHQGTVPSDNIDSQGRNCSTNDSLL
MPTP inh = mitochondrial permeability transition pore inhibitors, primary screen, biochemical, isolated mouse mitochondria, absorbance. Ca2+ swelling absorbance, 30 min. inhibition, % at 10 µM. 1.4% of 360,000 active;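 active means inhibition of 50% or more, scaled per plate between neutral and stimulator controls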;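 further: 0% = DMSO wells given calcium and 100% = 1 mM EGTA wells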
rCAG bind conf = small molecules binding CAG repeat RNA – biochemical, fluorescence, confirmation | shares compounds with rCAG binder | r(CAG) RNA repeat, TO-PRO-1 dye displacement fluorescence | inhibition, % at 3 µM | 70% of 4,300 active;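 active means inhibition above a per-plate cutoff, the mean inhibition of sample wells plus 3 SD, cut at about 35% in these data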;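 further: loss of TO-PRO-1 fluorescence as compound displaces dye from 1x1 AA loop RNA; 0% = DMSO only wells and 100% = 100 µM mitoxantrone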
DNA CAG counter = displacement of TO-PRO-1 from CAG DNA duplex, counter-screen for rCAG RNA repeat binder project, biochemical, fluorescence, TO-PRO-1 dye, d(CAG) DNA oligo; shares compounds with rCAG binder; d(CAG) DNA oligo TO-PRO-1 dye displacement; inhibition, % at 3 µM; 94% of 4,300 active;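 active means inhibition above its plate's cutoff, the mean test-well inhibition plus 3 SD, cut at about 4.8% in these data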;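 further: 0% = DNA dye mix with DMSO and 100% = 100 µM mitoxantrone; hits displace the dye from DNA and so lower well fluorescence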
Starred values were filed as active, the others as inactive; i = inactive; nt = no result shown.

SMILES | T cell HTS | rCAG binder | V-ATPase pHluor | Exocytosis inh | Beta2AR agonist | MPTP inh | rCAG bind conf | DNA CAG counter
COc1ccccc1NC(=O)C1=C(C)NC(SCC(=O)Nc2ccc(C(=O)O)cc2)=C(C#N)C1c1cccs1 (stereo not drawn) | 263 | 46* | 2 | -4 | -7 | 2 | 39* | 12*
Cc1ccc(C)c(NS(=O)(=O)c2ccc3oc(=O)ccc3c2)c1 | 343 | 6 | 0 | -9 | -9 | 1 | nt | nt
Nc1nc(-c2cccnc2)nn1C(=O)c1ccc(Cl)cc1 | nt | -2 | 0 | -2 | -10 | 0 | nt | nt
COc1ccc(CN2CCC(CNC(=O)Nc3ccc(C)c(F)c3)CC2)cc1 | nt | 5 | nt | nt | nt | nt | nt | nt
NC(CCc1ccccc1)c1csc(NC(=O)Nc2cccc(C(F)(F)F)c2)n1 (stereo not drawn) | nt | 40* | nt | 49 | nt | 6 | 22 | 3
Cc1ccc(-n2c(=S)sc3c(=O)n(-c4ccc(F)cc4)c(SCC(=O)O)nc32)cc1C | 247 | 36* | -4 | 8 | 2 | 0 | 30 | 6.4*
O=[N+]([O-])c1ccc(Sc2ncccn2)c([N+](=O)[O-])c1 | i | -1 | 1 | -3 | -1 | 2 | nt | nt
FC(F)(F)c1ccccc1Cc1c(-c2ccco2)nc2ccc(Br)cn12 | nt | 39* | nt | 11 | nt | -2 | 5 | 2
O=C(O)c1[nH]c2ccccc2c1C(c1cc(Br)ccc1O)c1c(C(=O)O)[nH]c2ccccc12 | 335 | 95* | -1 | 6 | 4 | 1 | 76* | 40*
COc1ccc(C(CNC(=O)c2oc3cc(Br)ccc3c2C)N2CCCCC2)cc1 (stereo not drawn) | 285 | 1 | 10 | 42 | -4 | 2 | nt | nt
O=C(N/N=C/c1c(O)n(-c2ccccc2Cl)c(=O)c2ccccc12)c1cccnc1 | nt | 47* | -3 | 22 | 16 | -1 | 30 | 8.0*
Cc1c(C(=O)O)oc2ccc(S(=O)(=O)N(CC(C)C)CC(C)C)cc12 | 362 | 46* | 1 | 6 | 7 | -2 | 25 | 3
CN(C)[C@@H]1CCN(c2cccc3c2S(=O)(=O)N(C2CC2)CCCO3)C1 | nt | 5 | nt | nt | nt | nt | nt | nt
CCOc1ccc(/C=C2\SC(=S)N(CCC(=O)O)C2=O)cc1 | 108 | 5 | -1 | 4 | 4 | 4 | nt | nt
Cc1ccc(S(=O)(=O)N2[C@@H](c3ccc(C(C)C)cc3)C(C(=O)O)=C[C@H]2C(C)(C)C)cc1 | 224 | 69* | -1 | -2 | 22 | 2 | 59* | 23*
Cc1cc(N2CCNC[C@@H]2C)ccc1N1CCN(Cc2ccccc2)[C@H](C)C1 | nt | 7 | nt | nt | nt | nt | nt | nt
CC(=O)c1cc(-c2ccc3nonc3c2)c(=O)n2c1CCC2 | nt | 0 | nt | nt | nt | nt | nt | nt
O=C(CSc1nnc(-c2ccc(O)cc2)o1)N1CCOCC1 | 137 | -4 | -1 | 1 | 10 | 1 | nt | nt
O=C(Cc1ccc([N+](=O)[O-])cc1)NNC(=O)c1cccs1 | i | 55* | 1 | -12 | 7 | -3 | 1 | 0
O=C(Nc1ccc(-c2csc(Nc3ccc(Cl)cc3)n2)cc1)c1cccc(C(F)(F)F)c1 | 460 | 44* | nt | nt | nt | nt | 14 | 11*
Cc1ccc(NS(=O)(=O)c2cc(NC(=O)c3cc(=O)[nH]c(=O)[nH]3)ccc2Cl)c(C)c1 | 40 | 54* | 2 | 14 | 3 | 4 | 61* | 20*
Cc1ccccc1CS(=O)(=O)c1ncc(Cl)c(C(=O)Nc2ccc(F)cc2)n1 | 542 | 1 | -6 | 44 | 29 | -2 | nt | nt
CC(C)c1cc(C(C)C)c(S(=O)(=O)N2CCC(C(=O)NCc3cccs3)CC2)c(C(C)C)c1 | nt | 6 | nt | nt | nt | nt | nt | nt
Cc1noc(NS(=O)(=O)c2ccc(NC(=O)CCCOc3ccc(Cl)cc3Cl)cc2)c1C | 410 | 87* | 0 | 0 | -1 | 9 | 73* | 38*
O=C(Nc1ccccc1C(=O)Nc1ccccc1C(=O)O)c1ccccc1 | 284 | 73* | -1 | 3 | 14 | 3 | 66* | 26*
SMILES | T cell HTS | rCAG binder | V-ATPase pHluor | Exocytosis inh | Beta2AR agonist | MPTP inh | rCAG bind conf | DNA CAG counter
CC(/C=C1\SC(=S)N(NC(=O)c2ccncc2)C1=O)=C\c1ccccc1 | 408 | 42* | -4 | 8 | -2 | 3 | 31 | 9.3*
C=CCN1C(=O)c2n[nH]c(COC)c2C1c1ccc(F)cc1 (stereo not drawn) | nt | -1 | nt | nt | nt | nt | nt | nt
COc1ccc(NS(=O)(=O)c2ccc(O)c(NC(=O)c3ccc(S(=O)(=O)N4CCCC4)cc3)c2)cc1 | 161 | 74* | 3 | 7 | 0 | 13 | 50* | 18*
CC(NC(=O)Nc1ccc(Cl)cc1)c1ccccc1 (stereo not drawn) | 249 | -2 | 6 | -1 | 0 | 30 | nt | nt
Clc1ccc(N2CCN(c3ccnc(Cl)n3)CC2)cc1 | i | -7 | 0 | 0 | 10 | 5 | nt | nt
CCCCN1CCS(=O)(=O)N(Cc2cn(Cc3ccc(C)cc3)nn2)C(C(=O)OC)C1 (stereo not drawn) | nt | -1 | nt | nt | nt | nt | nt | nt
Cc1ccc(OCC(=O)Nc2nnc(S(=O)(=O)N3CCCCC3)s2)cc1 | 228 | 50* | 0 | -2 | -6 | 0 | 41* | 18*
CN(C)S(=O)(=O)c1cccc(NC(=S)NC23CC4CC(CC(C4)C2)C3)c1 | 309 | 11 | 2 | 20 | -1 | 26 | nt | nt
CCCCOc1nc2ccccc2nc1NS(=O)(=O)c1ccc(F)cc1 | nt | 20 | 1 | 13 | 11 | 1 | nt | nt
C=CCOc1ccc(/C=C2\SC(=S)N(N3CCOCC3)C2=O)cc1 | 407 | 4 | 2 | -8 | -2 | 0 | nt | nt
CC(=NNc1cc(C)c2cc(C)ccc2n1)c1ccccn1 | nt | 1 | nt | nt | nt | nt | nt | nt
Cc1cc2nc(-c3ccc(F)cc3)c(Cc3cccc(Cl)c3)n2c(C)c1Br | nt | 61* | nt | -4 | nt | 1 | 29 | 8.4*
